Bioassay records deposited in PubChem BioAssay by several laboratories.
B2AR ag – human beta-2 adrenergic receptor agonism by FAP | response, % (no concentration beside the values) | Am2.2-beta2AR cells, FAP receptor internalization, flow cytometry | P07550 | hit rate 0.43% among 340,000 | AID 504454;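 active means response above a set limit, near 3 SD of response in nonfluorescent compounds, cut at about 42% in these data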
Hep lipid drop – modulators of hepatic lipid droplet formation; AID 1656; AML12 mouse hepatocytes, oleate lipid droplets, BODIPY imaging; hit rate 0.4% among 240,000; inhibition, % at 6.5 µM;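 active means lipid droplet intensity inhibited by at least 50%, with more than 500 cells counted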
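Assay system: AML12 hepatocytes (mouse); Probe or stimulus: oleic acid at 100 µM to induce lipid droplet formation; Dosing: compound at 6.5 µM only; Schedule: compound with oleate, overnight; Detection: fluorescence imaging, 20x objective, two fields per well; Measure: % inhibition of lipid droplet signal.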
TAG inh – triacylglycerol accumulation inhibition; H9c2 cells, Nile Red lipid (TAG) fluorescence; cells loaded with 200 µM oleic acid; inhibition, % at 12.5 µM; hit rate 0.66% among 230,000; AID 651582;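 active means pattern-corrected inhibition of lipid staining of at least 50% with the nuclear-stain viability signal not falling by more than 50%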;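 further: 0% = DMSO wells and 100% = triacsin C control wells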
GRK2 aptamer HTS – human GRK2 inhibition via aptamer displacement; P25098; inhibition of aptamer binding, % at 10 µM; hit rate 0.59% among 330,000; bead flow cytometry, FAM-aptamer displacement from GRK2;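 active means inhibition of aptamer binding above 40%, roughly 3 SD of noise, on plates passing a quality check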;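 further: median bead fluorescence of bound FAM aptamer so fluorescent compounds give negative values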
Arr AP2 block – blocks beta-arrestin peptide binding to AP2 adaptin. FITC-arrestin peptide / GST-AP2 beads, flow cytometry; AP2 beta2 appendage carries R879A mutation. inhibition, % at 10 µM. hit rate 0.31% among 340,000. AID 504490;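 active means inhibition above a set limit, near 3 SD of compounds lacking own fluorescence, cut at about 54% in these data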;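 further: plate controls were DMSO wells for no effect and 5 µM unlabelled arrestin peptide for full effect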
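Measured by: flow cytometry, FL1 (488/535 nm); Material: AP2 appendage R879A on GSH beads; Evaluation: percent response; Timing: pre-incubation 12 min, peptide binding 1 h, room temperature; Also added: 50 nM FITC-arrestin peptide; Medium: PBS with 0.05% Tween 20 and 0.1% BSA.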
NTR1 ag – NTR1 (human) agonism; P30989; NTR1-U2OS beta-arrestin-GFP spot imaging, agonist mode; activation, % at 20 µM; hit rate 0.17% among 330,000; AID 493036;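 active means activation at or above 40% of the spot to cytoplasm intensity ratio, with at least 20 cells analyzed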;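 further: 0% = DMSO without peptide and 100% = 100 nM NTR1 peptide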
Target sequence (P30989 whole entry, looked up): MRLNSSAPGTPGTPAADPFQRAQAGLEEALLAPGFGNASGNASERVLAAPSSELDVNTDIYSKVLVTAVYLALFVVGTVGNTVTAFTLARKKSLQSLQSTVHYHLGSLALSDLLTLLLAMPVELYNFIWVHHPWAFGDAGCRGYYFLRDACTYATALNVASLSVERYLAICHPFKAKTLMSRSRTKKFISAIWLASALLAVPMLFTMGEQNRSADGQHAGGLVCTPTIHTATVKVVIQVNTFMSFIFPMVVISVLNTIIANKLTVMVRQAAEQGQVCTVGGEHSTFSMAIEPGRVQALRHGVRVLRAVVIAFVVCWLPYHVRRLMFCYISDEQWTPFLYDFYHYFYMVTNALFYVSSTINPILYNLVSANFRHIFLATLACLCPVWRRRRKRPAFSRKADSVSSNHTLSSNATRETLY
NTR1 ag conf – confirmation of agonists of human NTR1; AID 504550; hit rate 38% among 480; activation, % at 20 µM; NTR1-U2OS beta-arrestin-GFP translocation imaging; shares compounds with NTR1 ag;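 active means mean activation at 20 µM of at least 40%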;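 further: 0% = DMSO without peptide and 100% = 100 nM NTR1 peptide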
An asterisk follows results filed as active. Sampled rows, rich in hits. Any-hit rate of the full collection: about 2%.

What do the screens show for `Cn1c2ccccc2c(=O)c2c(=O)n(Cc3ccco3)c(-c3ccc(C(C)(C)C)cc3)nc21`?
Hep lipid drop: -8.2; GRK2 aptamer HTS: 2.0; NTR1 ag: 40.5*; NTR1 ag conf: 18.9

What do the screens show for `COC(=O)c1cc(=O)n(-c2ccc(F)cc2)c(=Nc2ccc(F)cc2)s1`?
B2AR ag: 14.7; Hep lipid drop: 2.9; TAG inh: 9.9; GRK2 aptamer HTS: 0.0; Arr AP2 block: 9.6; NTR1 ag: 50.1*; NTR1 ag conf: 51.7*

How did Nc1c(C(=O)Nc2ccc(S(=O)(=O)N3CCCC3)cc2)sc2nc3cc4c(cc3cc12)CCC4 do in these assays?
B2AR ag: -31.9; Hep lipid drop: 15.7; GRK2 aptamer HTS: 1.0; Arr AP2 block: 4.5

How did CCNC(=S)N/N=C(\C)c1ccc(Cl)s1 do in these assays?
B2AR ag: -6.6; Hep lipid drop: 3.5; TAG inh: 14.0; GRK2 aptamer HTS: 0.0; Arr AP2 block: -0.3; NTR1 ag: 2.0

What do the screens show for `COC(=O)C(=Cc1ccc(OCc2ccc([N+](=O)[O-])cc2)c(OC)c1)C(=O)OC`?
B2AR ag: 3.2; Hep lipid drop: 14.6; TAG inh: -4.1; GRK2 aptamer HTS: 0.0; Arr AP2 block: -1.6; NTR1 ag: 44.7*; NTR1 ag conf: 75.1*

How did COC(=O)c1ccc2c(=O)n(CCCCCC(=O)N3CCN(c4ccccc4)CC3)c(=O)[nH]c2c1 do in these assays?
B2AR ag: 13.2; Hep lipid drop: 3.5; TAG inh: 14.0; GRK2 aptamer HTS: 0.0; Arr AP2 block: -4.4; NTR1 ag: 46.6*; NTR1 ag conf: 64.2*

How did CC(c1ccccc1)N1C(=O)/C(=C/c2ccncc2)SC1=S (configuration not stated) do in these assays?
B2AR ag: -5.0; Hep lipid drop: 26.5; TAG inh: -1.2; GRK2 aptamer HTS: 3.0; Arr AP2 block: 20.4; NTR1 ag: 10.6

What do the screens show for `C=CCN(C(=O)c1csnn1)C(C(=O)NCc1ccc(F)cc1)c1ccccc1F` (configuration not stated)?
B2AR ag: 3.2; Hep lipid drop: 25.2; GRK2 aptamer HTS: 0.0; Arr AP2 block: -1.1; NTR1 ag: 0.2

How did COc1ccc(CNS(=O)(=O)CCNC(=O)c2cccc(OC)c2)cc1 do in these assays?
B2AR ag: 2.1; TAG inh: -1.7; GRK2 aptamer HTS: 0.0; Arr AP2 block: -8.5; NTR1 ag: 0.5

What do the screens show for `Cc1ccnc(Nc2nc(-c3ccc(F)cc3)cs2)c1`?
B2AR ag: 9.8; Hep lipid drop: 1.6; TAG inh: 3.4; GRK2 aptamer HTS: 0.0; Arr AP2 block: 3.1; NTR1 ag: 48.7*; NTR1 ag conf: 3.2

Results for COc1ccc(OCC(=O)Nc2ccc(N3CCN(Cc4ccccc4F)CC3)cc2)cc1 ?
B2AR ag: -5.2; Hep lipid drop: 8.2; GRK2 aptamer HTS: 0.0; Arr AP2 block: 28.8; NTR1 ag: 0.5

How did CC(C)S(=O)(=O)c1csc(NC(=O)Nc2cccc([N+](=O)[O-])c2)c1Cl do in these assays?
B2AR ag: -1.4; Hep lipid drop: -8.0; TAG inh: -13.2; GRK2 aptamer HTS: 1.0; Arr AP2 block: 22.4; NTR1 ag: 50.4*; NTR1 ag conf: 10.6

What do the screens show for `O=C1N=C(N2CCCC2)S/C1=C\c1cn[nH]c1-c1ccccc1`?
Hep lipid drop: -11.4; GRK2 aptamer HTS: 0.0; NTR1 ag: 2.4

Results for Cc1ccc(OCC(=O)NCCCNC(=O)c2cccnc2)cc1 ?
B2AR ag: 1.0; Hep lipid drop: -8.4; GRK2 aptamer HTS: 0.0; Arr AP2 block: 3.5; NTR1 ag: -0.4

What do the screens show for `COc1ccccc1C(=O)NC(=O)CSc1nc2nc(C)cc(C)n2n1`?
B2AR ag: -5.7; TAG inh: -4.3; GRK2 aptamer HTS: 1.0; Arr AP2 block: 0.0; NTR1 ag: 3.7

Results for COC(=O)COc1ccc(/C=N/NC(=O)CN(c2ccccc2OC)S(=O)(=O)c2ccccc2)cc1 ?
B2AR ag: 24.0; Hep lipid drop: -0.6; GRK2 aptamer HTS: 0.0; Arr AP2 block: 50.9; NTR1 ag: 74.6*; NTR1 ag conf: 75.6*

What do the screens show for `COc1ccccc1OCCC(=O)OCC(=O)Nc1ccc2c(c1)OCO2`?
B2AR ag: 2.3; TAG inh: 13.4; GRK2 aptamer HTS: 2.0; Arr AP2 block: 10.6; NTR1 ag: -0.3

What do the screens show for `CC(=O)OCCCNc1cc(Sc2ccc(C)cc2)c2nonc2c1[N+](=O)[O-]`?
B2AR ag: 8.7; Hep lipid drop: -14.9; GRK2 aptamer HTS: 0.0; Arr AP2 block: -14.0; NTR1 ag: 67.3*; NTR1 ag conf: 86.2*

What do the screens show for `Oc1ccc(/C=N/Nc2nc(-c3ccc(Cl)cc3)cc(C(F)(F)F)n2)cc1`?
B2AR ag: 23.9; Hep lipid drop: -8.3; GRK2 aptamer HTS: 0.0; Arr AP2 block: 28.1; NTR1 ag: 61.2*; NTR1 ag conf: 14.9

Results for COc1cc(C(=O)Oc2cccc(Nc3ncnc4ccccc34)c2)cc(OC)c1OC ?
B2AR ag: -6.8; GRK2 aptamer HTS: 3.0; Arr AP2 block: -4.6; NTR1 ag: 43.7*; NTR1 ag conf: 31.1

What do the screens show for `COc1cccc(-c2csc(NC(=O)Nc3ccccc3)n2)c1`?
B2AR ag: 0.1; Hep lipid drop: -8.7; GRK2 aptamer HTS: 3.0; Arr AP2 block: -9.8; NTR1 ag: 72.5*; NTR1 ag conf: 22.5

How did CC(C)c1ccc(/C=N/NC(=O)CN(c2cccc(Cl)c2Cl)S(C)(=O)=O)cc1 do in these assays?
B2AR ag: 4.0; TAG inh: -1.9; GRK2 aptamer HTS: 0.0; Arr AP2 block: 15.2; NTR1 ag: 48.1*; NTR1 ag conf: 39.6

Results for CNC(=O)c1cccc(NC(=O)c2cc(-c3ccccc3)nc3c2cnn3C(C)C)c1 ?
B2AR ag: 15.4; TAG inh: 23.2; GRK2 aptamer HTS: 0.0; Arr AP2 block: 5.3; NTR1 ag: 55.0*; NTR1 ag conf: 33.3

Results for COc1ccc(NC(=O)c2onc(C)c2Cl)cc1 ?
B2AR ag: -3.0; Hep lipid drop: -0.7; TAG inh: -2.1; GRK2 aptamer HTS: 0.0; Arr AP2 block: -8.3; NTR1 ag: -1.4

How did CSc1nc(N)nc(SCC(=O)C23CC4CC(CC(C4)C2)C3)c1C#N do in these assays?
B2AR ag: -6.5; Hep lipid drop: -14.5; GRK2 aptamer HTS: 4.0; Arr AP2 block: -6.2; NTR1 ag: 44.8*; NTR1 ag conf: 13.2

What do the screens show for `Cc1ccc(-c2csc3ncn(CC(=O)O)c(=O)c23)cc1C`?
B2AR ag: 4.7; Hep lipid drop: 7.0; TAG inh: 6.5; GRK2 aptamer HTS: 1.0; Arr AP2 block: 2.1; NTR1 ag: -1.2
